Results on 71 compounds are retold here after ChEMBL document CHEMBL4513216, “Probing the Open Global Health Chemical Diversity Library for Multistage-Active Starting Points for Next-Generation Antimalarials” (ACS Infect Dis, 2020).

The nature of the series: Toxicity liver stage against HepG2, at 10uM. It is filed as cell-based. Set-up: test concentration 10 uM, cell line HepG2-A16-CD81EGFP. The conditions noted are these: human, HepG2-A16-CD81EGFP cells; read-out: INHIBITION
Put shortly:
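Uninfected HepG2-A16-CD81EGFP cells, 3 × 10^3 per well, 1536-well, plated on prespotted compound at 10 μM final, parasite-free screening media added to match infected plates; puromycin 10 μM positive, DMSO 0.5% negative; run in parallel with 48 h PbLuc assay at 37 °C, 5% CO2; viability by CellTiter-Glo luminescence, normalized to controls.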
Turning to `Cn1cncc1-c1nnc([C@H]2CCN(Cc3ncc[nH]3)C2)o1`, the cytotoxicity at 10 µM was 1.62%.
As for `CC(C)(C)C(=O)N1C[C@@H](F)[C@@H](OCc2nc3ccccc3o2)C1`, the cytotoxicity at 10 µM came to 3.33%.
The result for `O=C(Cc1cc(-c2ccc3c(c2)OCCO3)on1)NCc1ccccn1` reads 26.4%.
The result for `Cn1cc(S(=O)(=O)NCCc2ccsc2)cn1` reads 5.26%; that for `CN1CC[C@H]2[C@H](C[C@@H](Cn3cncn3)N2c2nccs2)C1`, -144%.
With `Cc1cccc(S(=O)(=O)N2CCCc3c(c(=O)n(C)n3C)C2)c1` the figure was -2.08%; with `CS(=O)(=O)N1CC(c2ncn3ccccc23)C1`, 5.6%; with `O=C(c1cnccn1)N1CC[C@H]2[C@H]1CCN2S(=O)(=O)C1CC1`, -168%.
Take `COc1ccc(N2CCN(CC(O)c3cc(C)ccc3C)CC2)cc1` (stereo unspecified): the cytotoxicity at 10 µM turned out to be 7.25%.
With `COc1ccc(OC)c(C2SCC(=O)Nc3n[nH]cc32)c1` (stereo unspecified) the figure was 12.8%; with `Nc1ncccc1C(=O)NCc1cccc(Cl)c1`, 20.5%.
The result for `Nc1ncc(-c2ccc(C(F)(F)F)cc2)c(C2CCCNC2)n1` (stereo unspecified) reads 27.1%; that for `CCC1c2ccsc2CCN1Cc1cc2c(cc1OC)OCCO2` (stereo unspecified), 29.4%; that for `N#Cc1ccccc1OCCN1CCC(C(=O)N2CCOCC2)CC1`, -47.2%.
With `COC(=O)CC(NC(=O)c1cccc(CS(C)(=O)=O)c1)c1cccs1` (stereo unspecified) the figure was -44.8%.
As for `CC1CCCCN1C(=O)Cn1cnc(C#N)n1` (stereo unspecified), the cytotoxicity at 10 µM was -18.8%.
On to `CC(CNC(=O)CCCn1cncn1)N1CCc2ccccc2C1` (stereo unspecified), for which the cytotoxicity at 10 µM was -130%.
With `CCc1cnc(CNC(=O)NCCc2ccc(O)cc2)s1` the figure was 2.31%; with `CCOc1ccc(C(=O)NCc2ccnc(N3CCCC3)c2)cn1`, 6.62%.
Turning to `O=C(c1cnc(OCC(F)(F)F)c(Cl)c1)N1CCc2ccc(O)cc2C1`, the cytotoxicity at 10 µM is -5.38%.
With `CCN(CCS(=O)(=O)c1ccc(Cl)cc1)Cc1ccc(OC)c(OC)c1` the figure was 31.7%; with `N#CCCN(Cc1ccco1)C(=O)c1ccc(OCC2CC2)cc1`, -5.87%.
With `c1cc(CNCc2ccnc(N3CCCCC3)c2)c2c(c1)OCCCO2` the figure was 21.4%; with `OC(CN(Cc1ccccc1)Cc1ccon1)c1cccs1` (stereo unspecified), -0.359%.
With `Cc1cnn(CC2CCCN2Cc2coc(-c3ccc(F)cc3)n2)c1` (stereo unspecified) the figure was -0.953%.
For `Cc1nc(O)ccc1C(=O)N1CCCC1c1nc(-c2ccccc2)n[nH]1` (stereo unspecified), the cytotoxicity at 10 µM was found to be 0.636%.
In the case of `CCC(C(=O)Nc1ccc2nc(C)oc2c1)N1CCCC1=O` (stereo unspecified), the cytotoxicity at 10 µM was -41.9%.
With `CC(NCc1ccsc1)c1ccc(OCc2nccn2C)cc1` (stereo unspecified) the figure was -6.37%.
The result for `Cc1cc(F)ccc1N1CCCC(NC(=O)CCCn2ccnc2)C1` (stereo unspecified) reads 3.45%.
`O=C(c1ccccc1F)N1CC[C@@H]2CN(c3ncccn3)CCO[C@@H]2C1`: the cytotoxicity at 10 µM was -78.1%.
The result for `CC(=O)N1Cc2nc(C(=O)NCCc3cccnc3)oc2C1` reads -81.8%; that for `CC(C)NC(=O)[C@@H]1CN(Cc2nccs2)C[C@H]2OCC[C@H]21`, -93.5%.
With `Cc1ccc(CN2CCC3(CC(=O)N(c4ccc5c(c4)OCO5)C3)C2)o1` (stereo unspecified) the figure was -70.2%; with `O=C(NCC1CCCN(Cc2cccc3nonc23)C1)c1ccc[nH]1` (stereo unspecified), -42.2%; with `CCNc1ncc(C(=O)N[C@@H](C)[C@H](O)c2ccccc2)cn1`, -4.71%.
The result for `CC(C)(C)c1cn(C2CCN(C3CCSC3)CC2)nn1` (stereo unspecified) reads -3.99%.
`CCn1cc(CN2CCCC(c3[nH]ncc3-c3ccc(C)cc3)C2)cn1` (stereo unspecified): the cytotoxicity at 10 µM was -1.67%.
The result for `Cc1cccc(N2CCN(CCC(=O)NCc3ccc(C)s3)CC2)c1` reads -0.432%; that for `O=C(CCC1CCN(Cc2ccncc2)CC1)Nc1ccccc1Cl`, -3.9%; that for `CC(=O)c1ccc(C(=O)NCc2cccnc2N2CCCC(O)C2)s1` (stereo unspecified), -0.147%.
For `CN(Cc1ccc(C2CC(=O)Nc3cc4[nH]ncc4cc32)o1)S(C)(=O)=O` (stereo unspecified), the cytotoxicity at 10 µM was found to be 34.1%.
The result for `CN1CCc2[nH]nc(C(=O)N3CCC4(CCCO4)CC3)c2C1` reads -47.1%; that for `CCN(CCN(C)C)c1nc(CCN)nc2sc(C)c(C)c12`, -1.78%; that for `CN1CCN(Cc2cnn(-c3ccc(F)cc3)c2)[C@H]2CS(=O)(=O)C[C@H]21`, 12.8%.
Consider `Cc1ccsc1CN(CCN(C)C)C(=O)c1cc2ccccc2[nH]1`, for which the cytotoxicity at 10 µM was -139%.
With `CCN(CC)S(=O)(=O)N1CCCC(c2nccn2Cc2ccncc2)C1` (stereo unspecified) the figure was 9.2%.
As to `CC(C)N1CCC2(CCCN(Cc3ccc(F)cc3)C2=O)C1` (stereo unspecified), the cytotoxicity at 10 µM is -28.7%.
Take `CC(=O)N1CCc2c(nc(N(C)C)nc2NCCCn2ccnc2C)C1`: the cytotoxicity at 10 µM is -7.42%.
On to `CNCc1cn(C2CCN(C(=O)NCc3ccco3)CC2)nn1`, for which the cytotoxicity at 10 µM was determined as 1.11%.
On to `Fc1ccccc1CN1CCCN(c2ccc3cc[nH]c3n2)CC1`, for which the cytotoxicity at 10 µM is -15.2%.
With `COC(=O)Cn1c(C)cc(=O)c2cc(F)ccc21` the figure was 2.63%.
The result for `Fc1ccc(CCC2CCCN(Cc3c[nH]cn3)C2)c(F)c1` (stereo unspecified) reads -6.51%; that for `O=C(NCc1cc(N2CCOCC2)ncn1)c1cccc(CO)n1`, -7.76%; that for `CC(C)n1ccnc1C1CCCN(c2ccnc3ccccc23)C1` (stereo unspecified), 38.4%.
With `COC(=O)c1ccc(CNCc2cn(C)nc2C)cc1` the figure was -8.55%; with `Cc1cc(-c2cnc(N3CCN(C)CC3)nc2-c2ccc(C)s2)on1`, -3.68%; with `Cc1csc(C2CCCCN2C(=O)c2cc(C(C)C)[nH]n2)n1` (stereo unspecified), -1.59%.
`Cn1nccc1C1CCN(CC(=O)NCC2CC2)CC1`: the cytotoxicity at 10 µM was -9.38%.
With `O=C(CCCc1cccs1)N1CCC(N2CCNC2=O)CC1` the figure was 2.83%; with `O=C(Cc1ccc2c(c1)CCCC2)NCCc1ccccn1`, 1.9%; with `CNS(=O)(=O)c1cccc(CNc2nccc(C(F)(F)F)n2)c1`, 17.2%.
The result for `Cc1cc(F)ccc1-c1ccccc1CC1CNCCNC1=O` (stereo unspecified) reads 5.08%; that for `CC(C)N(Cc1ccc(C(=O)O)o1)C(C)C`, -1.2%.
On to `Cc1ncc(CN(Cc2ccccn2)Cc2ccccc2Cl)n1C`, for which the cytotoxicity at 10 µM was -1.45%.
With `Cc1cc(C[C@@H]2CCC[C@H]2NCc2ccccc2C(F)(F)F)on1` the figure was 2.8%; with `CCn1cc2c(n1)CN(Cc1nccs1)CC2COCC1CC1` (stereo unspecified), 6.07%.
The result for `COc1ncccc1CN1CCC2(CC1)COCCN2C` reads 16.6%.
The result for `O=C1[C@@H]2CCN(Cc3ccoc3)C[C@@H]2OCCN1Cc1cccc(F)c1` reads -98.2%; that for `CCN(C)C1COC2(CCN(C(=O)c3ccc(Cl)cc3)CC2)C1` (stereo unspecified), -2.57%.
Turning to `CC(=O)NCc1nn(C)c2c1CN(Cc1ccsc1)C2`, the cytotoxicity at 10 µM was -144%.
With `CCOCCN1CCN(C=C2NN=C(c3occc3C)O2)CC1` the figure was -50.4%.
